Measurements gathered from unrelated publications.
Lines come from different studies, so protocols differ.
Target: Vascular endothelial growth factor receptor 2 (KDR, Homo sapiens, UniProt P35968)

SMILES | assay | conditions | remaining binding [%]
CO[C@@H](C)c1c(Nc2ccc([C@@H](N(C)C(=O)C3CCS(=O)(=O)CC3)C(F)(F)F)cc2)cnc2cc(Cl)nn12 | cell-free assay, competition with immobilised ligand | 1 µM | 95
c1cnn2ncc(-c3ccnc(N4CCC45COC5)n3)c2c1 | binding | 1 µM | 67
CC(=O)C1=C(C)N(c2cccc(C(F)(F)F)c2)C(=O)N[C@@H]1c1ccc(C#N)nc1 | cell-free assay, competition with immobilised ligand | 1 µM | 84
O=C(c1ccc(Nc2nccc(-c3cc4ccccc4s3)n2)cc1)N1CCC(N2CCCC2)CC1 | binding, competition with immobilised ligand | 1 µM | 47
CNC(=O)[C@@H]1CC[C@@H](n2c(-c3ccc4cnccc4c3)nc3ccc(C(=O)NCc4cccc(C(N)=O)c4)cc32)C1 | binding, competition with immobilised ligand | 1 µM | 69
O=C(Nc1cnc(Oc2ccc(F)cc2)nc1)N1CCc2ncccc2[C@@H]1c1ccc(F)cc1 | cell-free assay, competition with immobilised ligand | 1 µM | 88
CN(c1nccc(-c2cnn3ncccc23)n1)C1CC1 | binding | 1 µM | 100
O=C(NCC1CCOCC1)c1n[nH]cc1NC(=O)c1c(F)cccc1F | binding, competition with immobilised ligand | 1 µM | 82
C[C@@H](c1ccc(-n2cnc3c(N)ncnc32)cc1)N1CCc2nn(C)c(Cc3ccccc3)c2C1=O | binding, competition with immobilised ligand | 0.1 µM | 69
COc1ccc2c(O[C@@H]3C[C@H]4C(=O)N[C@]5(C(=O)O)CC5/C=C\CCCCC[C@H](NC(=O)OC5CCCC5)C(=O)N4C3)cc(-c3csc(NC(=O)C(C)C)n3)nc2c1C (stereo partly shown) | cell-free assay, competition with immobilised ligand | 1 µM | 83
C[C@@H]1CN(c2ccc3ncc(-c4ccc5[nH]nc(C6CC6)c5c4)n3n2)C[C@H](C)O1 | binding, competition with immobilised ligand | 0.5 µM | 100
Nc1cnc(N2CCc3cc(S(=O)(=O)Nc4c(F)cc(Cl)cc4F)cc(N4CCCC4=O)c32)nc1 | cell-free assay, competition with immobilised ligand | 1 µM | 81
O=C(c1ccc(Nc2ncc(Cl)c(-c3ccc(Cl)s3)n2)cc1)N1CCC(N2CCCC2)CC1 | binding, competition with immobilised ligand | 1 µM | 2.2
CC(C)(C)c1ccc(-c2nc(CBr)nn2-c2cccc(O)c2)cc1 | cell-free assay, competition with immobilised ligand | 10 µM | 83
CCC(=O)N[C@@H]1CC[C@H](C(=O)N(C)c2ccc(-c3nc4ccccc4o3)cc2)C1 | cell-free assay, competition with immobilised ligand | 1 µM | 77
COc1cnc(Nc2cccc(S(N)(=O)=O)c2)nc1N1CCN(c2ccccc2)C(=O)C1 | binding, competition with immobilised ligand | 1 µM | 100
N#CC1(c2ccccn2)CCN(Cc2cc(C(=O)N3CCCC3)c(=O)n3ccccc23)CC1 | cell-free assay, competition with immobilised ligand | 1 µM | 92
CN(CCCC(F)(F)F)c1nccc(-c2cnn3ncccc23)n1 | binding | 1 µM | 100
COc1ncc2cc3ccccc3nc2c1C#N | cell-free assay, competition with immobilised ligand | 5 µM | 100
N[C@H]1CCN(c2nccc(-c3cnn4ncccc34)n2)C1 | binding | 1 µM | 100
O=C(O)[C@H]1[C@H](Cn2nnc3ccccc3c2=O)CC[C@@H]1C(=O)c1ccc(OCCC2CCOCC2)cc1 | cell-free assay, competition with immobilised ligand | 1 µM | 88
C[C@H]1CCN(c2nccc(-c3cnn4ncccc34)n2)C1 | binding | 1 µM | 92
Nc1ncc2c(n1)-c1c([nH]c3ccc(C#CC4CC4)cc13)CCCC2 | binding, competition with immobilised ligand | 1 µM | 90
Cc1cnn2ncc(-c3ccnc(N(C)C)n3)c2c1 | binding | 1 µM | 96
Cc1cnc(Nc2ccc(C(=O)N3CCC(N4CCCC4)CC3)cc2)nc1-c1cc2ccccc2s1 | binding, competition with immobilised ligand | 1 µM | 4.3
